According to ChEMBL document CHEMBL1137218, “Long hydrocarbon chain ether diols and ether diacids that favorably alter lipid disorders in vivo” (J Med Chem, 2004):

Columns and labels:
Type in all cases: functional
Rattus norvegicus [1] = species on record: Rattus norvegicus; assay: In vitro inhibitory concentration against lipid synthesis in primary rat hepatocyte culture
Outline: (§1)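 Primary hepatocytes isolated from male Sprague-Dawley rats (Seglen method) and plated on collagen in DMEM with 20% FBS, 100 nM insulin, 25 mM glucose. Medium made serum-free after 4 h, cultured overnight to monolayers. Then 4 h incubation with 0.25 μCi [14C]-acetate/well (1 Ci/mol) and 0–300 μM compound. Lipids extracted into scintillant and counted. IC50 derived from lipid synthesis rates by nonlinear sigmoidal fit.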

Rattus norvegicus [2] = assay: Percent change from pre-treatment triglycerides level at 100 mg/Kg after 1 week
Outline: (§2)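 Female obese Zucker fatty rats Crl:(Zuc)-faBR, 10–12 weeks old (400–500 g), n=3–4, fed chow. Dosed by oral gavage once daily in 20% EtOH/80% PEG-200 for up to 14 days. Serum taken after a 6 h fast before dosing, at day 7 (orbital plexus) and at day 14 (cardiac puncture). TG by enzymatic kit on analyzer. HDL-C and non-HDL-C from Superose 6 gel-filtration profile area × total cholesterol. Results given as % change from pretreatment.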

Rattus norvegicus [3] = assay: Percent change from pre-treatment triglycerides level at 100 mg/Kg after 2 weeks; outline: as §2
Rattus norvegicus [4] = assay: Percent change from pre-treatment HDL-Cholesterol level at 100 mg/Kg after 1 week; outline: as §2
Rattus norvegicus [5] = assay: Percent change from pre-treatment HDL-Cholesterol level at 100 mg/Kg after 2 weeks; outline: as §2
Rattus norvegicus [6] = assay: Percent change from pre-treatment Non HDL-Cholesterol level at 100 mg/Kg after 1 week; outline: as §2
Rattus norvegicus [7] = assay: Percent change from pre-treatment Non HDL-Cholesterol level at 100 mg/Kg after 2 weeks; outline: as §2
Rattus norvegicus [8] = assay: Percent change from pre-treatment in Triglycerides level at 30 mg/kg after 1 week.; outline: as §2
Rattus norvegicus [9] = assay: Percent change from pre-treatment in Triglycerides level at 30 mg/kg after 2 weeks.; outline: as §2
Rattus norvegicus [10] = assay: Percent change from pre-treatment in HDL-Cholesterol level at 30 mg/kg after 1 week.; outline: as §2
Rattus norvegicus [11] = assay: Percent change from pre-treatment in HDL-Cholesterol level at 30 mg/kg after 2 weeks.; outline: as §2
Rattus norvegicus [12] = assay: Percent change from pre-treatment in Non HDL-Cholesterol level at 30 mg/kg after 1 week.; outline: as §2
Rattus norvegicus [13] = assay: Percent change from pre-treatment in Non HDL-Cholesterol level at 30 mg/kg after 2 weeks.; outline: as §2
Rattus norvegicus [14] = species on record: Rattus norvegicus; assay: In Vitro inhibitory concentration against lipid synthesis in primary rat hepatocyte culture. na=Not active; inhibition of [14C]acetate incorporation into total lipids is less than 50% at 300 uM.; outline: as §1
Rattus norvegicus [15] = assay: Percent change from pre-treatment in Triglycerides level at 80 mg/kg after 1 week; outline: as §2
Rattus norvegicus [16] = assay: Percent change from pre-treatment in Triglycerides level at 80 mg/kg after 2 weeks; outline: as §2
Rattus norvegicus [17] = assay: Percent change from pre-treatment in HDL-Cholesterol level at 80 mg/kg after 1 week; outline: as §2
Rattus norvegicus [18] = assay: Percent change from pre-treatment in Non HDL-Cholesterol level at 80 mg/kg after 1 week; outline: as §2
Rattus norvegicus [19] = assay: Percent change from pre-treatment in Non HDL-Cholesterol level at 80 mg/kg after 2 weeks; outline: as §2
Rattus norvegicus [20] = assay: Percent change from pre-treatment in HDL-Cholesterol level at 80 mg/kg after 2 weeks; outline: as §2
Rattus norvegicus [21] = assay: Percent change from pre-treatment in Triglycerides level at 97 mg/kg after 1 week.; outline: as §2
Rattus norvegicus [22] = assay: Percent change from pre-treatment in Triglycerides level at 97 mg/kg after 2 weeks.; outline: as §2
Rattus norvegicus [23] = assay: Percent change from pre-treatment in HDL-Cholesterol level at 97 mg/kg after 2 weeks.; outline: as §2
Rattus norvegicus [24] = assay: Percent change from pre-treatment in Non HDL-Cholesterol level at 97 mg/kg after 1 week.; outline: as §2
Rattus norvegicus [25] = assay: Percent change from pre-treatment in Non HDL-Cholesterol level at 97 mg/kg after 2 weeks.; outline: as §2

CC(C)(CO)CCCCOCCCCC(C)(C)COC1CCCCO1 (centres undefined)
IC50 (Rattus norvegicus [1]): 11 µM
Change (Rattus norvegicus [2]): -69%
Change (Rattus norvegicus [3]): -63%
Change (Rattus norvegicus [4]): 130%
Change (Rattus norvegicus [5]): 152%
Change (Rattus norvegicus [6]): -28%
Change (Rattus norvegicus [7]): -14%

CC(C)(CO)CCCCOCCCC(C)(C)CO
IC50 (Rattus norvegicus [1]): 17 µM
Change (Rattus norvegicus [8]): 21%
Change (Rattus norvegicus [9]): 32%
Change (Rattus norvegicus [10]): 24%
Change (Rattus norvegicus [11]): 40%
Change (Rattus norvegicus [12]): 44%
Change (Rattus norvegicus [13]): 74%

CC(CO)(CCCOCCCC(C)(CO)c1ccccc1)c1ccccc1 (centres undefined)
IC50 (Rattus norvegicus [1]): 130 µM
Change (Rattus norvegicus [2]): -27%
Change (Rattus norvegicus [3]): -18%
Change (Rattus norvegicus [4]): 7%
Change (Rattus norvegicus [5]): 5%
Change (Rattus norvegicus [6]): -32%
Change (Rattus norvegicus [7]): -26%

CC(C)(CO)CCCOCCOCCCC(C)(C)CO
Change (Rattus norvegicus [2]): -9%
Change (Rattus norvegicus [3]): 6%
Change (Rattus norvegicus [4]): 3%
Change (Rattus norvegicus [5]): 10%
Change (Rattus norvegicus [6]): 33%
Change (Rattus norvegicus [7]): 45%
IC50 (Rattus norvegicus [14]): Not Active

CC(C)(CCOCCCOCCC(C)(C)C(=O)O)C(=O)O
Change (Rattus norvegicus [15]): 5%
Change (Rattus norvegicus [16]): 46%
Change (Rattus norvegicus [17]): -18%
Change (Rattus norvegicus [18]): -10%
Change (Rattus norvegicus [19]): 15%
Change (Rattus norvegicus [20]): -5%

CC(C)(CCCCCCCCCCCC(C)(C)C(=O)O)C(=O)O
IC50 (Rattus norvegicus [1]): 7 µM
Change (Rattus norvegicus [2]): -89%
Change (Rattus norvegicus [3]): -87%
Change (Rattus norvegicus [4]): -14%
Change (Rattus norvegicus [5]): -6%
Change (Rattus norvegicus [6]): -66%
Change (Rattus norvegicus [7]): -60%

CC(C)(CO)Cc1cccc(Oc2cccc(CC(C)(C)CO)c2)c1
IC50 (Rattus norvegicus [1]): 98 µM
Change (Rattus norvegicus [2]): -32%
Change (Rattus norvegicus [3]): -54%
Change (Rattus norvegicus [4]): 17%
Change (Rattus norvegicus [5]): 25%
Change (Rattus norvegicus [6]): -50%
Change (Rattus norvegicus [7]): -50%

CC(C)(CO)CCCCOCCCCC(C)(CO)c1ccccc1 (centres undefined)
IC50 (Rattus norvegicus [1]): 5 µM
Change (Rattus norvegicus [2]): -61%
Change (Rattus norvegicus [3]): -45%
Change (Rattus norvegicus [4]): 26%
Change (Rattus norvegicus [5]): 52%
Change (Rattus norvegicus [6]): -55%
Change (Rattus norvegicus [7]): -13%

CC(C)(CO)CCCCCOCCCCC(C)(C)CO
IC50 (Rattus norvegicus [1]): 11 µM
Change (Rattus norvegicus [8]): -66%
Change (Rattus norvegicus [9]): -77%
Change (Rattus norvegicus [10]): 71%
Change (Rattus norvegicus [12]): -26%
Change (Rattus norvegicus [13]): 17%

CC(C)(CCCCOCCCCC(C)(C)COC1CCCCO1)COC1CCCCO1 (centres undefined)
IC50 (Rattus norvegicus [1]): 20 µM
Change (Rattus norvegicus [2]): -1%
Change (Rattus norvegicus [3]): 22%
Change (Rattus norvegicus [4]): 43%
Change (Rattus norvegicus [5]): 79%
Change (Rattus norvegicus [6]): 46%
Change (Rattus norvegicus [7]): 92%

CC(C)(CO)CCCC1CCC(CCCC(C)(C)CO)O1 (centres undefined)
IC50 (Rattus norvegicus [1]): 9 µM
Change (Rattus norvegicus [21]): -49%
Change (Rattus norvegicus [22]): -13%
Change (Rattus norvegicus [23]): 140%
Change (Rattus norvegicus [24]): 11%
Change (Rattus norvegicus [25]): 31%

CC(CO)(CCCCOCCCC(C)(CO)c1ccccc1)c1ccccc1 (centres undefined)
Change (Rattus norvegicus [8]): -1%
Change (Rattus norvegicus [9]): 21%
Change (Rattus norvegicus [10]): -2%
Change (Rattus norvegicus [11]): -20%
Change (Rattus norvegicus [12]): 16%
Change (Rattus norvegicus [13]): 45%
IC50 (Rattus norvegicus [14]): Not Active

CC(C)(CO)CCCCCCCCCCCC(C)(C)CO
IC50 (Rattus norvegicus [1]): 4 µM
Change (Rattus norvegicus [2]): -70%
Change (Rattus norvegicus [3]): -35%
Change (Rattus norvegicus [4]): -5%
Change (Rattus norvegicus [5]): -1%
Change (Rattus norvegicus [6]): -20%
Change (Rattus norvegicus [7]): 48%

CC(C)(CO)CCCCCCCCCC(C)(C)CO
IC50 (Rattus norvegicus [1]): 4 µM
Change (Rattus norvegicus [2]): -83%
Change (Rattus norvegicus [3]): -82%
Change (Rattus norvegicus [4]): 189%
Change (Rattus norvegicus [5]): 137%
Change (Rattus norvegicus [6]): -67%
Change (Rattus norvegicus [7]): -75%

CC(C)(CCCCOCCCCC(C)(C)CCC(=O)O)CCC(=O)O
IC50 (Rattus norvegicus [1]): 22 µM
Change (Rattus norvegicus [2]): -80%
Change (Rattus norvegicus [3]): -73%
Change (Rattus norvegicus [4]): 13%
Change (Rattus norvegicus [5]): 39%
Change (Rattus norvegicus [6]): -50%
Change (Rattus norvegicus [7]): -30%

CC(C)(CCCOCCOCCCC(C)(C)C(=O)O)C(=O)O
IC50 (Rattus norvegicus [1]): 72 µM
Change (Rattus norvegicus [2]): -24%
Change (Rattus norvegicus [3]): -13%
Change (Rattus norvegicus [4]): -6%
Change (Rattus norvegicus [5]): -4%
Change (Rattus norvegicus [6]): -38%
Change (Rattus norvegicus [7]): -13%

CC(C)(Cc1cccc(Oc2cccc(CC(C)(C)C(=O)O)c2)c1)C(=O)O
IC50 (Rattus norvegicus [1]): 53 µM
Change (Rattus norvegicus [2]): -46%
Change (Rattus norvegicus [3]): -27%
Change (Rattus norvegicus [4]): 20%
Change (Rattus norvegicus [5]): 16%
Change (Rattus norvegicus [6]): -59%
Change (Rattus norvegicus [7]): -21%

CC(C)(CO)CCCOCCCC(C)(C)CO
Change (Rattus norvegicus [8]): 21%
Change (Rattus norvegicus [9]): 77%
Change (Rattus norvegicus [10]): -13%
Change (Rattus norvegicus [11]): -8%
Change (Rattus norvegicus [12]): 7%
Change (Rattus norvegicus [13]): 58%
IC50 (Rattus norvegicus [14]): Not Active

CC(C)(CO)CCCC1CCCC(CCCC(C)(C)CO)O1 (centres undefined)
IC50 (Rattus norvegicus [1]): 39 µM
Change (Rattus norvegicus [2]): -74%
Change (Rattus norvegicus [3]): -46%
Change (Rattus norvegicus [4]): 75%
Change (Rattus norvegicus [6]): -70%
Change (Rattus norvegicus [7]): -31%
